A short description of data set [1]: Growth inhibition of mouse Nf1-/-;Trp53-/- KR158 cells assessed as green luminescence at 2 ug/ml after 2 days. It is filed as functional. The settings on record: KR158, 48 h, read-out: GI. Put shortly:
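KR158 Nf1−/−;Trp53−/− astrocytoma cells carry a human E2F1-promoter luciferase that gives green luminescence only in actively dividing cells. Cells were seeded at 1000 cells/well, and compounds were added after ≥4 h attachment. Green luminescence was read with ChromoGlo reagent after 2 d. Growth inhibition compares treated cells with vehicle-treated cells, both in growth media.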

The nature of data set [2]: Cytotoxicity against mouse Nf1-/-;Trp53-/- KR158 cells assessed as cell viability at 2 ug/ml after 2 days by red luminescence assay relative to control. It is filed as cell-based. The settings on record: read-out: Activity. A digest of the protocol: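 Nf1−/−;Trp53−/− KR158 mouse astrocytoma cells carry a CMV-promoter luciferase that gives red luminescence in all living cells. Cells were plated at 1000 cells/well and allowed to attach (≥4 h), then compounds were added. Luminescence was read with ChromoGlo reagent 2 d later. Loss of viability compares treated cells in growth media with […].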

In a further data set the test system is NCI60. Description: Cytotoxicity against human NCI60 cells at 10 uM. It is filed as functional, cell-based.

The structures appear in SMILES notation. Activity calls are given as the source filed them. The calls are words filed in the database; no cut-off is given here.

On to `CC(=O)/C=C/C=C/C(O)CC/C=C/C(=O)NCC(C)(C)O` (stereo not drawn), for which, in data set [1], the inhibition of growth at 2 µg/mL was found to be 52%. Also, the viability at 48 h, 2 ug/ml in data set [2] is 75%.

Turning to `C[C@@H](O)[C@H](O)/C=C/C=C\CC/C=C/C(=O)NCC(C)(C)O`, the inhibition of growth at 2 µg/mL in data set [1] came to 56%. Besides, the viability at 48 h, 2 ug/ml in data set [2] was 66%.

Take `C/C=C/C=C/C=C\CC/C=C/C(=O)NCC(C)(C)O`: the inhibition of growth at 2 µg/mL in data set [1] was 53%. For the same molecule, the viability at 48 h, 2 ug/ml in data set [2] came out at 106%.

With `C[C@H]1C=C[C@@H](/C=C/CC/C=C/C(=O)NCC(C)(C)O)OO1` [TIMURAMIDE B], the inhibition of growth at 2 µg/mL in data set [1] stood at 13%. In data set [2], the viability at 48 h, 2 ug/ml stood at 65%.

`CC(C)(O)CNC(=O)/C=C/CC/C=C\C=C\C(=O)O` [TIMURAMIDE C]: the inhibition of growth at 2 µg/mL in data set [1] worked out at 47%. Also, the viability at 48 h, 2 ug/ml in data set [2] was found to be 66%. The outcome in the data set on NCI60 was inactive.

As to `C/C=C/C=C/C=C/CC/C=C/C(=O)NCC(C)(C)O`, in data set [1], the inhibition of growth at 2 µg/mL is 65%. Further, the viability at 48 h, 2 ug/ml in data set [2] is 56%.

With `CC(C)(O)CNC(=O)/C=C/CCC(=O)O` [TIMURAMIDE D], the inhibition of growth at 2 µg/mL in data set [1] came out at 42%. The viability at 48 h, 2 ug/ml in data set [2] was 70%. The outcome in the data set on NCI60 was inactive.

As to `C[C@H](O)[C@H](O)/C=C/C=C\CC/C=C/C(=O)NCC(C)(C)O`, in data set [1], the inhibition of growth at 2 µg/mL came out at 31%. Also, the viability at 48 h, 2 ug/ml in data set [2] amounted to 79%.

Regarding `C[C@H]1C=C[C@@H](/C=C\CC/C=C/C(=O)NCC(C)(C)O)OO1` [TIMURAMIDE A], in data set [1], the inhibition of growth at 2 µg/mL came to 38%. Also, the viability at 48 h, 2 ug/ml in data set [2] is 97%. For the same molecule, the outcome with NCI60 was inactive.

As for `CC(O)/C=C/C=C/C(O)CC/C=C/C(=O)NCC(C)(C)O` (stereo not drawn), the inhibition of growth at 2 µg/mL in data set [1] is 41%. For the same molecule, in data set [2], the viability at 48 h, 2 ug/ml amounted to 67%.

The record behind these values is ChEMBL document CHEMBL2331456, “Isobutylhydroxyamides from the pericarp of Nepalese Zanthoxylum armatum inhibit NF1-defective tumor cell line growth” (J Nat Prod, 2013).
